This is a sample that favours compounds with a hit; in the whole collection about 5.1% have one here.
STAT3 inh – IL-6 driven STAT3 reporter inhibitors, primary screen, U3A cells, luciferase, luminescence, MLSCN library; IL-6 STAT3-luciferase reporter; host cell line lacks STAT1; inhibition, % at 5.5 µM; hit rate 0.89% among 190,000;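 active means inhibition above the mean inhibition across all screened compounds plus 3 SD, cut at about 44% in these data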;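 further: 0% = DMSO only wells and 100% = 100 µM nifuroxazide control wells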
STAT1 activator – STAT1 signaling activators, primary screen, cell-based, HTS, luciferase reporter; NIH 3T3 STAT1-luciferase reporter, IFN-gamma, luminescence; 100% = IFN-gamma alone, no compound; activation (% of control), % at 5.5 µM; hit rate 2.6% among 200,000; AID 932, 2007;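 active means activation above the screen-wide mean activation plus 3 SD, cut at about 130% in these data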;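 further: raw ratio to IFN-gamma control signal so 100% means no change and 0% no light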
STAT3 act – IL-6 driven STAT3 reporter potentiators, primary screen, U3A cells, luciferase, luminescence, MLSCN library | IL-6 STAT3-luciferase reporter; 100% = signal with IL-6 EC80 alone | activation (% of control), % at 5.6 µM | hit rate 0.91% among 190,000;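 active means activation above the screen-wide mean of compound activation plus 3 SD, cut at about 130% in these data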;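 further: 0% = background luminescence of wells with medium and substrate only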
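System – human U3A cells carrying STAT3-luciferase construct · Probe or stimulus – Interleukin-6, 33 ng/mL · Schedule – compound 1 h, then IL-6 6 h at 37 °C · Signal – luminescence from STAT3-driven luciferase reporter · Evaluation – percent of IL-6-only median luminescence · Benchmarks – IL-6-only high control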
NF-kB neuron act – activators of NF-kB expression in neurons, primary screen, cell-based, HTS; human neuronal cells, NF-kB reporter expression; stronger effect = higher value; fold change at 12.5 µM; hit rate 1.6% among 190,000; in the data active means fold change above about 3.3
STAT1 inh – STAT1 signaling inhibitors, primary screen, cell-based, HTS, luciferase reporter | NIH 3T3 STAT1-luciferase reporter, IFN-gamma, luminescence | inhibition, % at 5.5 µM | hit rate 0.35% among 200,000 | AID 920, 2007;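 active means inhibition above a set limit, the mean inhibition across all tested compounds plus 3 SD, cut at about 34% in these data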;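 further: 0% = IFN-gamma with DMSO and 100% = IFN-gamma with 300 µM nifuroxazide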
APP 5'UTR act – activators of APP 5'UTR luciferase reporter, primary screen, SH-SY5Y cells | hit rate 1% among 190,000 | AID 1276, 2008 | SH-SY5Y APP 5'UTR luciferase reporter, luminescence; zero percent = DMSO vehicle wells | activation, % at 2 µM;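 active means activation above a set limit, based on mean plus 3 SD of controls, cut at about 140% in these data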
Numbers without * were called inactive; / = no result shown.

SMILES	STAT3 inh	STAT1 activator	STAT3 act	NF-kB neuron act	STAT1 inh	APP 5'UTR act
COc1cc(CNC2CCCC2)cc(Cl)c1OCc1ccccc1F	2.4	102.1	96.7	0.81	-2.3	9.4
CC1(C)O[C@H]2OC([C@H](O)CON3C(=O)c4ccccc4C3=O)[C@H](O)[C@H]2O1 (some centres not stated)	-2.5	103.9	99.7	0.93	-4.3	5.5
O=C(CSc1ccccn1)N/N=C/C=C/c1ccccc1	-14.8	108.8	113.0	1.35	-9.8	-2.9
COc1ccccc1N1CCN(C(=O)COc2ccc(S(=O)(=O)NC(C)C)cc2)CC1	7.0	91.8	96.8	0.92	6.8	13.9
CC(C)CC(=O)Nc1ccc(-c2nc3ccccc3c(=O)[nH]2)cc1	23.9	139.7*	79.5	1.28	-42.2	183.8*
CCC(Oc1ccccc1)C(=O)Nc1ccc(-c2nnc(-c3ccco3)o2)cc1 (configuration not stated)	6.2	133.4*	95.8	0.68	-36.3	79.8
CC12CN3CC(C)(CN(C1)C3c1c[nH]c3ccccc13)C2=O (configuration not stated)	8.2	102.2	96.7	1.06	-4.0	-2.2
COc1ccc(C2=NN(S(C)(=O)=O)C(c3ccc4nccnc4c3)C2)cc1 (configuration not stated)	-13.6	135.9*	109.2	2.25	-40.3	41.0
CCOC(=O)Cc1csc(NS(=O)(=O)c2ccc(SC)cc2)n1	0.5	104.0	105.3	0.99	-6.5	-11.9
CS(=O)(=O)c1ccc2nc(NC(=O)C3CCCO3)sc2c1 (configuration not stated)	3.9	124.3	98.6	0.98	-28.5	32.3
N/C(=N\OC(=O)c1cccc([N+](=O)[O-])c1)c1ccccn1	15.9	132.9*	90.9	2.31	-35.2	77.2
Cc1ccc(Cn2c(C)cc3c(c2=O)C(c2cccs2)C(C#N)=C(N)O3)cc1 (configuration not stated)	4.8	94.4	104.2	0.96	-0.3	2.1
Cc1cc(C)cc(N(C(=O)CNC(=O)c2cccs2)C(C(=O)NC2CCCC2)c2cccnc2)c1 (configuration not stated)	12.2	67.8	94.7	1.17	35.8*	-1.4
Cc1ccc(SCc2cc(=O)n3ccsc3n2)c(C)c1	3.6	134.2*	96.4	2.19	-37.7	52.3
COC(=O)C(C)NC(=O)CNS(=O)(=O)c1ccc(F)cc1 (configuration not stated)	-8.3	110.0	106.4	1.1	-10.6	-15.1
CC1CCC/C(=N/Nc2nc3ccccc3s2)C1 (configuration not stated)	6.4	138.5*	100.3	1.3	-43.2	139.7*
CN1CCN(C(=O)c2cccc(COc3cc(Cl)ccc3Cl)c2)CC1	-17.2	113.3	116.3	1.44	-17.1	60.0
N/C(=N\OC(=O)c1ccc(F)cc1)c1nonc1N	0.1	121.1	97.8	1.89	-23.7	6.1
c1ccc(-n2ncc3c2ncn2nc(-c4ccco4)nc32)cc1	20.4	137.0*	86.2	2	-40.5	93.4
COC(=O)/C(=C/c1c[nH]c2ccccc12)NC(C)=O	4.2	91.3	99.7	1.19	9.9	13.4
CN1C(=C2C(=O)OC(C)(C)OC2=O)Sc2ccccc21	9.2	130.1*	95.3	1.55	-33.1	29.9
Cc1cccc(-n2ncc3c(N4CCCc5ccccc54)ncnc32)c1	-1.8	140.8*	99.0	2.78	-44.1	46.1
NC1=NN=C(c2ccc3c(c2)OCCO3)CS1	65.6*	53.7	46.6	1.65	49.1*	81.1
COC(=O)c1c(-c2ccncc2)csc1NC(=O)c1ccoc1C	9.7	135.8*	93.1	2.53	-36.5	29.1
CCN(C(=O)CSc1nc(-c2ccccc2)c(-c2ccccc2)[nH]1)C1CCS(=O)(=O)C1 (configuration not stated)	5.8	99.0	98.9	1.22	1.1	3.2
SMILES	STAT3 inh	STAT1 activator	STAT3 act	NF-kB neuron act	STAT1 inh	APP 5'UTR act
CNC(=S)N/N=C/c1cccc(OCc2ccccc2F)c1	2.4	132.2*	96.0	1.59	-36.3	34.4
Brc1ccc(-c2csc(-c3ccncc3)n2)cc1	5.3	127.6	97.9	2	-31.4	21.6
Cc1cc(C(=O)CSc2nnc(-c3ccccc3)n2Cc2ccc3c(c2)OCO3)c(C)n1C	-1.2	105.0	102.7	0.92	-5.5	7.8
Cc1ccc(C)c2sc(N)nc12	14.8	93.7	89.3	1.24	5.0	9.8
Cc1cc(NCCCN2CCOCC2)n2ncc(-c3ccc(Cl)cc3)c2n1	-27.3	109.4	125.4	1.11	-10.2	47.1
O=C(NCc1cccnc1)c1ccc(COc2ccccc2Cl)o1	-10.7	95.9	112.0	0.88	3.3	19.5
CCN(CC)c1ccc(NC(=O)c2cccnc2)c(C)c1	9.5	100.8	95.6	1.05	-0.8	-9.3
CC1(C)CC(=O)C2=C(C1)OC1=C(C(=O)CC(C)(C)C1)C2c1ccc(O)c([N+](=O)[O-])c1	3.4	104.3	103.4	1.16	-5.8	-7.0
Cc1ccc(C(=O)c2sc3nc4c(cc3c2N)CCC4)cc1	13.0	99.9	89.3	1.17	0.1	191.6*
CCN1CCN(c2nc(S(=O)(=O)c3ccc(C)cc3)c(Cl)s2)CC1	4.2	89.7	100.5	1.14	10.9	15.8
CC(=O)Nc1ccccc1C(=O)C(=O)Nc1ccc(C)c(C)c1	16.0	128.2	86.4	1.17	-31.7	81.0
COc1ccc(-c2ccc(SC)nn2)cc1	83.6*	46.1	30.0	/	58.7*	113.7
CC(=O)c1cc(C(=O)Nc2ccc(C(=O)O)cc2)oc1C	6.9	92.0	95.2	1.28	1.6	15.4
Cc1oncc1-c1csc(-c2ccccc2)n1	12.5	137.1*	92.9	2.33	-40.3	55.7
O=C(N/N=C/c1ccccc1Cl)c1ccc(F)cc1	24.4	138.5*	83.7	2.79	-42.6	75.6
Cc1cc(C)c[n+](-c2nc3ccccc3nc2C(=C=[N-])C#N)c1	4.0	96.5	100.8	4.39*	5.3	3.2
Fc1ccc(N/N=C/c2ccncc2)c(F)c1	12.5	129.1*	91.5	1.73	-32.3	25.3
Cc1c(NC(=O)COC(=O)c2ccc(F)c(S(=O)(=O)N3CCOCC3)c2)c(=O)n(-c2ccccc2)n1C	8.4	102.2	95.0	1.36	-3.1	-8.6
COC(=O)c1ccc(N=NN2CCOCC2)cc1	4.1	127.9	97.3	2.95	-31.2	81.0
COc1ccc2oc(C(=O)NCCC(C)C)c(C)c2c1	11.1	134.6*	92.6	1	-41.0	139.1*
C=CCN=C(NC#N)SCC(=O)c1cccc(OC)c1	-18.2	137.4*	117.4	2.14	-40.9	30.2
CCC(=O)Nc1cccc(C(=O)OCC(=O)c2ccccc2Cl)c1	-14.8	129.5*	118.2	2.17	-32.2	10.0
COc1ccc(/C=N/N=C(\N)c2nonc2N)cc1OC	17.8	141.1*	88.0	2.03	-45.8	51.5
COCc1cc(C)n(CC(=O)Nc2cc(C)cc(C)c2)c(=O)c1C#N	-1.5	91.5	106.5	1.15	8.7	-24.9
CCOC(=O)/C(=C/C=C1\Sc2ccccc2N1CC)C(C)=O	20.6	104.2	82.7	0.5	-4.7	-10.0
